Source: PubChem BioAssay
MEKK2 mut-MEK5 – MEK5 binding signal on mutant MEKK2 PB1, primary screen, biochemical, multiplex bead flow cytometry, Alexa488-MEK5. Alexa488-MEK5 binding to MEKK2 mutant. percent response, % at 10 µM. hit rate 0.35% among 290,000. AID 1530, 2009; in the data active = percent response above about 24%, passing the limit was not always enough
MEKK2 WT-MEK5 – modulators of MEK5 binding to wildtype MEKK2, primary screen, biochemical, multiplex bead flow cytometry, Alexa488-MEK5; AID 1531, 2009; Mitogen-activated protein kinase kinase kinase 2 (Homo sapiens), Q9Y2U5; hit rate 1.1% among 290,000; Alexa488-MEK5 binding to MEKK2 WT; actives lie on both sides; binding response (% of control), % at 10 µM; in the data active = binding response below about 67% or above about 130%
Pemphigus Ab inh – inhibitors of pemphigus antibody binding to DSG3, primary screen, biochemical, bead-based, flow cytometry, scFv-GFP. Desmoglein-3 (Homo sapiens), P32926. DSG3-coupled beads, scFv-anti-DSG3-GFP binding; active compounds read low. binding (percent of control), % at 10 µM. hit rate 0.48% among 310,000;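 active = binding more than 3 SD below its plate's average and above zero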;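 note: hits lower antibody fragment binding to DSG3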
Apaf1 inhib – inhibitors of human Apaf-1 apoptosome, primary screen, biochemical, DEVD-Rh110 fluorescence, uHTS | Apoptotic protease-activating factor 1 (Homo sapiens), O14727 | reconstituted apoptosome caspase-3 activity | inhibition, % at 20 µM | hit rate 0.71% among 330,000 | AID 489030, 2010; active = inhibition of at least 40% at 20 µM;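 note: plate controls were DMSO wells for no effect and DEVD-CHO caspase inhibitor wells for full effect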
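Assay system – apoptosome proteins · Medium – Hepes buffer, pH 7.5 · Also added – cytochrome c with DEVD-Rh110 · Timing – 30 min compound preincubation, 50 min activation, room temperature · Detection – Rh110 fluorescence, excitation 480 nm, emission 540 nm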
MEKK3 PB1 HTS – modulators of MEKK3-MEK5 PB1 binding, primary screen, biochemical, wildtype MEKK3, multiplex bead flow cytometry, Alexa488-MEK5. Mitogen-activated protein kinase kinase kinase 3 (Homo sapiens), Q99759. bead-based flow cytometry, Alexa488-MEK5 binding to MEKK3; actives lie on both sides; 0 = blocked by unlabeled MEK5, 100 = vehicle. binding response (% of control), % at 10 µM. hit rate 1.4% among 290,000. AID 1529, 2009;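 active = binding response more than 3 SD above or below the average of its plate-row segment, actives on both sides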;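 note: Alexa488 bead fluorescence after subtracting the streptavidin-only scavenger bead signal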
UBC13 inh – UBC13 polyubiquitin chain formation inhibitors, primary screen, biochemical, TR-FRET, uHTS. AID 485273, 2010. hit rate 0.47% among 330,000. inhibition, % at 20 µM. Ubiquitin-conjugating enzyme E2 N (Homo sapiens), P61088; in the data active = inhibition above about 45%, passing the limit was not always enough
Target sequence (P61088 whole entry, looked up): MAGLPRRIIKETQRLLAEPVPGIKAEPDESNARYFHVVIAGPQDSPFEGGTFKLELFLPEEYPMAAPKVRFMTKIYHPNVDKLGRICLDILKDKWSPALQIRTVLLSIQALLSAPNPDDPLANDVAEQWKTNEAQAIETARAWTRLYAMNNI
Casp3 UBC13 ctr – CASP3 inhibitor validation, counterassay for project on UBE2N polyubiquitination blockers, biochemical, one dose; shares compounds with UBC13 inh; Recombinant caspase-3, Caspase-Glo 3/7 luminescence, 60 min; inhibition, % at 20 µM; hit rate 4% among 1,400; AID 488856, 2010;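 active = mean inhibition across replicates above about 26%, limit read from the data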;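 note: plate controls were DMSO with caspase-3 for no effect and DMSO wells lacking enzyme for full effect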
Target sequence (P42574 whole entry, looked up): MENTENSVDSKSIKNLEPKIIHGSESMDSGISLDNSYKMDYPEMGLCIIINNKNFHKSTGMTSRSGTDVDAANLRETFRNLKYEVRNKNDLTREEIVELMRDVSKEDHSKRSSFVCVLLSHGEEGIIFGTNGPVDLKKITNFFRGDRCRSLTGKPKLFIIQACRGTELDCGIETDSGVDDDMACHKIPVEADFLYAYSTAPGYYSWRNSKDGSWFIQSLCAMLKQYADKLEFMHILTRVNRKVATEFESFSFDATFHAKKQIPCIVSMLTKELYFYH
UBC13 confirm – UBC13 polyubiquitination inhibitors, single-point retest, confirmation, biochemical, TR-FRET, single concentration; shares compounds with UBC13 inh; inhibition, % at 10 µM; hit rate 68% among 1,400; in the data active = inhibition above about 45%
Active calls of the source: *; u = inconclusive; x = no result given. Sampled rows, rich in hits. Any-hit rate of the full collection: about 3.2%.

SMILES	MEKK2 mut-MEK5	MEKK2 WT-MEK5	Pemphigus Ab inh	Apaf1 inhib	MEKK3 PB1 HTS	UBC13 inh	Casp3 UBC13 ctr	UBC13 confirm
COc1ccccc1NC(=O)CN1CCC(n2nnc3cc(F)ccc32)CC1	-2	106	x	11	103	70*	-3	69*
O=C(CCCN1C(=O)/C(=C/c2ccccc2Cl)SC1=S)NNC(=O)c1ccc(Cl)cc1	14	105	89	17	117	58*	-1	83*
O=C(O)c1cccc(N/N=C/c2sc(N3CCOCC3)nc2-c2ccccc2)c1	0	97	89	-8	102	0	x	x
O=C(c1cccc(S(=O)(=O)N2CCCC2)c1)N1CCCC(C(F)(F)F)C1 (stereo unspecified)	x	x	122	21	x	73*	-3	109*
CN(CCNC(=O)CCCOc1cc(=O)n(C)c2ccccc12)Cc1ccccc1	-12	105	101	7	101	51*	4	68*
COc1ccc(C)cc1NC(=O)c1cc(S(=O)(=O)N2CCCCC2)ccc1N1CCOCC1	x	x	94	8	x	65*	-3	51*
C#CCOCCOCCOCCNc1nc(N2CCN(C(=O)[C@H](CCCCN)n3cc([C@@H](N)CO)nn3)CC2)nc(N2CCN(C(=O)[C@H](CCCCN)n3cc([C@@H](N)CC(C)C)nn3)CC2)n1	x	x	102	12	x	73*	3	66*
O=C(OCCNc1nc(-c2ccccc2)nc2ccccc12)c1cccnc1	-1	99	83	-11	92	9	x	x
CN(C)CCN[C@H]1CCC2C3CC=C4C[C@@H](O)CC[C@]4(C)C3CC[C@@]21C (stereo partly specified)	x	x	118	17	x	-2	x	x
CNCc1cc(Br)c(OCC(=O)Nc2ccccc2OC)c(OC)c1	8	118	93	1	102	65*	3	103*
CCc1ccc(C(=O)Nn2c(C)nc3ccccc3c2=O)cc1	8	112	104	1	108	60*	-2	64*
O=C(CCNC(=O)C1CCN(S(=O)(=O)c2ccccc2)CC1)Nc1ccccc1	5	104	98	0	96	2	x	x
CCCSc1cc(NCCOC(C)=O)c([N+](=O)[O-])c2nonc12	-1	94	95	7	97	-19	x	x
Cn1c2ccccc2c(=O)c2ccc(NCCc3cccs3)cc21	x	x	100	30	x	45*	88*	u
CCOc1ccc(N2C(=O)C3C(c4ccccc4)=NN(c4ccccc4)C3C2=O)cc1 (stereo unspecified)	2	103	111	4	108	56*	-4	39
O=C(CC1CCCC1)Nc1ccc(Br)cc1	0	102	121	2	102	4	x	x
CCC(=O)N1c2ccc(S(=O)(=O)CCC(=O)N3CCN(c4ccccc4F)CC3)cc2CC1C (stereo unspecified)	5	94	106	2	101	3	x	x
COc1cc(C(CCN2CCCC2)c2c(OC)cc(OC)c3ccc(=O)oc23)cc(OC)c1OC (stereo unspecified)	5	98	99	-1	94	1	x	x
CSc1ncc(Cl)c(C(=O)Nc2ccccc2Br)n1	-10	103	89	-15	96	2	x	x
NC(=O)c1nsc(C(=O)N(c2cccc(F)c2)C(C(=O)NC2CCCC2)c2ccc(O)cc2)c1N (stereo unspecified)	5	99	x	10	103	48*	-1	51*
Cc1cc(C)n(CCc2nc(-c3ccc(F)cc3)cs2)n1	2	104	105	8	106	7	x	x
O=S(=O)(NC1CCCCC1)c1ccc(Cl)nc1	-2	101	95	-6	100	50*	-5	10
Oc1[nH]c2ccc(Br)cc2c1N=NC(=S)NCC1CCCO1 (stereo unspecified)	-1	93	96	1	94	79*	3	97*
